Bioassay records from PubChem.
Rows were chosen to be rich in hits. Some 4.8% of all compounds tested hit in one or more screens of this group.
Beta cell apopt: inhibitors of cytokine-induced beta cell apoptosis, primary screen, luminescence | protection from apoptosis, % (test concentration not listed) | 0.8% of 300,000 active | INS-1E cytokine-induced death, ATP luminescence, 48 h; percent of positive-control rescue, neutral wells zero | AID 435005, 2010;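 active means Every replicate reaches about 75%, or at least half do and their mean reaches it too, limit read from the data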;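 further: higher means more ATP so stronger rescue from cytokine killing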
Efflux pump inh: inhibitors of Candida efflux pumps in yeast, primary screen, S. cerevisiae, Nile Red, multiplex; S. cerevisiae Candida pump triplex; inhibition, % at 10 µM; 0.44% of 330,000 active; AID 485275, 2010;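 active means plate passing quality check with inhibition over a set limit, or well fluorescence over plate mean plus 4 SD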;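 further: Nile Red retained in pooled yeast measured as flow cytometry median fluorescence; higher means more Nile Red kept so more efflux inhibition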
CSC inhib: cancer stem cell viability inhibitors, primary screen, luminescence. 1.1% of 300,000 active. AID 2717, 2010. cancer stem cell-like cells viability. inhibition, % at 7.5 µM; in the data active means inhibition above about 75%; tested in HMLE shEcad cells
T cruzi inh: inhibitors of intracellular T. cruzi growth, primary screen, luminescence, NIH3T3 host cells. T. cruzi beta-gal in NIH3T3, 90 h. inhibition, % (concentration not given with the values). 1.4% of 300,000 active;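 active means mean inhibition across valid replicates above about 55%, limit read from the data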;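 further: signal also drops with host cell toxicity which is not excluded here; higher percent means less beta-gal luminescence so fewer parasites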
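compound dosing = single 50 nL compound addition per well in DMSO | material = NIH/3T3 host cells with β-galactosidase reporter T. cruzi | input = 5,000 host fibroblasts per well | timing = ≥90 h infection period, 3 h prior cell attachment | read-out basis = percent inhibition of parasite-derived β-gal signal | detection = GalScreen β-gal luminescence, detergent lysis, 60 min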
WT yeast gro inh: growth inhibition of WT strain, primary screen, mitochondrial fusion inhibitor project, WT and mutant strains, chemical genetic; mitochondrial fusion phenotypic screen; inhibition, % at 10 µM; 2.1% of 190,000 active; in the data active means inhibition above about 58%; tested in S. cerevisiae
Mot1-301 SUMO: yeast Mot1-301 growth rescue at high temperature, primary screen, SUMOylation pathway inhibitor project, S. cerevisiae, ATP luminescence, 38.5C. S. cerevisiae Mot1-301 growth rescue; percent above DMSO median, 100 means doubled. growth rescue, % at 18.8 µM. 1% of 320,000 active. AID 2716, 2010;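 active means every valid replicate shows activation above 250% relative to neutral control wells; inactive means the rest, any valid replicate at or below 250%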
Of the large screens only hits and unclear results are named; the others gave an inactive call; ! = not active in a repeat.

COc1ccccc1NC(=O)c1ccc(NC(=O)COC(=O)C2(C)CC2(Cl)Cl)cc1 (configuration not stated)	none
CCCSc1ccc2nc(-c3ccccc3)cn2c1	WT yeast gro inh 70
CC(=O)c1ccc(NC(=S)Nc2ccc(Br)c(Cl)c2)cc1	WT yeast gro inh 76.7 (no result: CSC inhib)
Cc1ccc(C(=O)C(C)OC(=O)Cn2cnc3c2c(=O)n(C)c(=O)n3C)cc1 (configuration not stated)	none (no result: WT yeast gro inh)
CNC(=O)c1ccccc1NC(=O)c1ccco1	none
c1ccc(COc2cccc(CNCc3ccccn3)c2)cc1	none
O=C(Nc1nnc(-c2ccc(F)cc2)o1)c1cccc([N+](=O)[O-])c1	WT yeast gro inh 76
COc1ccc(-n2nc3c(c2NC(=O)c2ccc(Br)o2)CS(=O)(=O)C3)cc1	none (no result: WT yeast gro inh)
CN(C)S(=O)(=O)N1CCc2ccccc21	none
COc1ccc(C2=NOC3(CC(=O)N(c4ccc(F)cc4)C3=O)C2)cc1 (configuration not stated)	none (no result: WT yeast gro inh)
N/C(=N\OC(=O)COc1ccc2ccccc2c1)c1ccncc1	none (no result: Beta cell apopt)
Cc1ccc(Sc2nnc(Cc3ccccc3)c3ccccc23)cc1	T cruzi inh 61.5
Cc1ccc(NC(=O)c2cc3c(s2)CCCC3)cc1S(=O)(=O)Nc1ccccc1Cl	none
CCn1cc(C(=O)NCC(OC)OC)c(=O)c2cc(S(=O)(=O)N3CCOCC3)ccc21	none (no result: WT yeast gro inh)
Oc1ccc(/C=C/c2ccc3cccc(O)c3n2)cc1Br	CSC inhib 93 (no result: WT yeast gro inh)
Cc1ccc(C(=O)NCc2ccc(N3CCN(C(=O)OC(C)(C)C)CC3)cc2)cc1	WT yeast gro inh 61
C/C(=N\N=C(/N)SC1CC(=O)N(c2ccc(Cl)c(Cl)c2)C1=O)c1cccs1 (configuration not stated)	CSC inhib 78.7, WT yeast gro inh 97.5
COc1cc(OC)cc(C(=O)NC(=S)N2CCCCC2c2cccnc2)c1 (configuration not stated)	T cruzi inh 62 (no result: WT yeast gro inh)
CCCCCCCOC(=O)C1=C(C)Nc2ncnn2C1c1cccs1 (configuration not stated)	none
Cc1noc(C)c1CSc1nc2sc(C)c(C)c2c(=O)n1-c1ccccc1	T cruzi inh 60 (no result: Mot1-301 SUMO)
COc1ccccc1CNC(=S)NCCc1ccccc1	WT yeast gro inh 68.9
CCOC(=O)c1cccc(NC(=O)C2CCCN(c3nnc(N4CCCC4=O)s3)C2)c1 (configuration not stated)	none (no result: WT yeast gro inh)
Nc1ccc(Cl)c(S(=O)(=O)Nc2ccc(Cl)cc2)c1	T cruzi inh 64.0 (no result: WT yeast gro inh, Mot1-301 SUMO)
Cc1cc(N2CCN(c3nc(-c4ccccc4)cs3)CC2)c2ccccc2n1	WT yeast gro inh 70
Cc1[nH]c2ccccc2c1/C=N/Nc1nc2ccccc2[nH]1	Beta cell apopt 118, T cruzi inh inconclusive (no result: WT yeast gro inh)
N#Cc1cccc(NC(=O)C2SC(=Nc3ccccc3)C(C(=O)N3CCOCC3)=C2N)c1 (configuration not stated)	none
O=C(Nc1ccc(S(=O)(=O)N2CCOCC2)cc1)c1ccco1	none
C=CCn1c(SCc2c(C)noc2C)nc2sc(C)c(C)c2c1=O	none
Cc1sc2nc(NCCO)[nH]c(=O)c2c1C	none
Cc1ccc(C)c(N2CCN(C(=O)CCCN3C(=S)NC(C)(C)CC3C)CC2)c1 (configuration not stated)	none
CS(=O)(=O)c1ccc(CNC(=O)C2(C(F)(F)F)C/C(=C\Cc3ccccc3)CCCO2)cc1 (configuration not stated)	none (no result: WT yeast gro inh)
Cc1ccc(Sc2ccc(/C=C3/C(=O)NN(c4ccccc4)C3=O)o2)cc1	CSC inhib 89 (no result: WT yeast gro inh)
COc1ccc(C(C(=O)NC(C)(C)C)N(CCC(C)C)C(=O)CCC(=O)Nc2cc(C)on2)cc1 (configuration not stated)	none (no result: WT yeast gro inh)
COc1ccc(OC)c(NC(=S)NCCSc2ccc(C)cc2)c1	WT yeast gro inh 66.7
O=C(CCSc1nc2ccccc2s1)N/N=C/c1c(O)ccc2ccccc12	Beta cell apopt 84.6, CSC inhib 79.7
Cc1ccc(C(=O)NNC(=O)CCC(=O)NCc2ccccc2)cc1Br	none (no result: T cruzi inh, WT yeast gro inh)
O=C(NCc1ccc(Cl)cc1)c1ccccc1Oc1ccccc1	WT yeast gro inh 61
Cc1cccc(CN2CCC(n3nccc3NC(=O)CCCc3ccccc3)CC2)n1	none (no result: WT yeast gro inh)
CCOc1ccc(C(=O)Nc2c(C(=O)N3CCC(N4CCCCC4)CC3)oc3ccccc23)cc1	T cruzi inh 58.1 (no result: WT yeast gro inh)
Cc1nc2ccccc2c2oc(C(=O)NCCCN3CCCC(C)C3)cc12 (configuration not stated)	none (no result: WT yeast gro inh)
Cn1c(=O)c2c3c(sc2n2c(SCC(N)=O)nnc12)CC(C(C)(C)C)CC3 (configuration not stated)	none
Oc1ccc(/C=N/N2CCN(c3ccccn3)CC2)cc1	none (no result: WT yeast gro inh)
O=C(CNC(=O)c1ccco1)Nc1ccc(Cl)cc1	none (no result: WT yeast gro inh)
O=C(CSCC(=O)N1CCCCC1)Nc1nc(-c2ccc(Cl)s2)cs1	WT yeast gro inh 72.5
Cc1ccc(C(=O)NCC(=O)N/N=C/c2cccs2)cc1C	none (no result: Mot1-301 SUMO)
CSc1ncc(C(=O)O)c(C)n1	none
Cc1cccc(C)c1N1CCN(c2ccc3nnc(C(F)(F)F)n3n2)CC1	WT yeast gro inh 78 (no result: Beta cell apopt)
CC(=O)OC[C@]12CC[C@H]3[C@@](C)(CC[C@H]4C(C)(C)CCC[C@]34C)[C@@H]1C[C@H](C1=CC(=O)O[C@@H]1OC(C)=O)O2	CSC inhib 132.1 (no result: T cruzi inh, WT yeast gro inh)
COc1cccc(CNC(=O)c2ccc(CS(=O)Cc3ccc(C)cc3)o2)c1 (configuration not stated)	none (no result: WT yeast gro inh)
COc1ccc(Br)cc1/C=C/C(=O)Nc1ccc(C)cc1	none
COc1ccccc1NC(=S)NNC(=O)c1cc(C)nn1C	none
COc1cc(CN(C)CC2CCCN(CCc3ccccc3F)C2)cc(Cl)c1OC (configuration not stated)	T cruzi inh 57.7 (no result: Beta cell apopt, CSC inhib, WT yeast gro inh)
CC1=CS(=O)(=O)CC1SC(=S)N(C)C1CCS(=O)(=O)C1 (configuration not stated)	none
Cc1cc(C)n2nc(C(=O)N/N=C/c3ccco3)nc2n1	none (no result: WT yeast gro inh)
